Results as given in article PMC10376460 (European Journal of Endocrinology, 2023).
pIC50: −log10 of the molar value. Several values for one entry are separate records, joined by “and”; a condition that tells them apart may be missing. Identical values can stand only once. Entries after “also recorded” stand apart in the source; their conditions may differ.

Legend:
human AKR1C3 = biological target: T1, human AKR1C3 (Homo sapiens, UniProt P42330); assay: Biochemical enzyme assay: coumberol formation from coumberone; settings: read-out: IC50, inhibition of human AKR1C3 activity; coumberone 0.3 µmol/L (Km)
T1 sequence (P42330 1-323): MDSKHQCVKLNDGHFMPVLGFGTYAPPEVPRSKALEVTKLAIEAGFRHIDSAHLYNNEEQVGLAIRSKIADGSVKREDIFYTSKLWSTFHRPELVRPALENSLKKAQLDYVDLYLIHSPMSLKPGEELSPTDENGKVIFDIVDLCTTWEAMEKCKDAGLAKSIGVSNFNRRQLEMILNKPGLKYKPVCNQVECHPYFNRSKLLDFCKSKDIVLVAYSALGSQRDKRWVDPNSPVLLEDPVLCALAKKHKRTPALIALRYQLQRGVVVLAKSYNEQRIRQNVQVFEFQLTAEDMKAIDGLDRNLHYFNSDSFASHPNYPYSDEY

postmenopausal women [1] = assay: Steroid assay; format: in vivo, human; settings: 30 mg QD to 60 mg BID for 14 days
In short: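 Postmenopausal women received test compound QD or BID, or placebo, for 14 days with 5-day follow-up. A commercial validated multiplex LC-MS/MS kit quantified 17 serum steroids at 0-48 h after dosing on day −1, day 1 and day 14, plus predose samples. Fold change was the ratio to the last pre-dose value of the period. Values below LLOQ were excluded.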

premenopausal women [2] = assay: Steroid assay; format: in vivo, human
In short: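 Premenopausal women, pretreatment cycle versus 28-day treatment with 60 mg QD or BID. A validated multiplex LC-MS/MS kit measured 17 serum steroids at 3- to 4-day visits, E3G-triggered visits, first bleeding days and end of treatment. LH-peak-adjusted AUCs were taken from day −5 to +10 per cycle. Cycles were compared with 90% CI and Bonferroni–Holm-adjusted P values, and values below LLOQ were excluded.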

premenopausal women [3] = assay: Ovarian function assessment; format: in vivo, human; settings: 60 mg QD or BID 28 d
In short: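 Open-label, intraindividual comparison in 18 premenopausal women: a pretreatment cycle, then oral test compound 60 mg QD or BID for 28 days. Assessments were transvaginal ultrasound (follicle diameter, endometrial thickness), Hoogland scoring of ovarian activity, and a bleeding pattern from daily self-rated maximum bleeding intensity. FSH and LH were sampled at 3- to 4-day visits, with extra visits on urinary E3G rises.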

[4] = test system: healthy premenopausal and postmenopausal women; assay: Eicosanoid; format: in vivo, human; settings: systemic measurements
In short: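 Plasma from postmenopausal (part A) and premenopausal (part B) women on the test compound. Eicosanoids, including prostaglandins, and polyunsaturated fatty acids were measured together by a published LC-MS/MS method. Part B sampling was at 3- to 4-day visits.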

[5] = Plasma pharmacokinetics, part A; format: in vivo, human
In short: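 Postmenopausal women, randomized, double-blind, placebo-controlled (7 active, 2 placebo per step). A single dose was given, then after a 14-28 day washout 3, 30 or 90 mg QD or 60 mg BID for 14 days. Plasma parent and metabolite M-7 were sampled predose to 336 h, plus periodic predose troughs. Noncompartmental parameters, accumulation and linearity indices were derived, and steady state was judged from mean Ctrough.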

[6] = Plasma pharmacokinetics, part B; format: in vivo, human; settings: premenopausal women
In short: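 Premenopausal women received open-label oral test compound 60 mg QD or BID for 28 days. Plasma parent and metabolite M-7 concentrations were measured. Standard noncompartmental multiple-dose PK parameters were calculated from concentration-time data.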

postmenopausal women [7] = assay: Safety assessments; format: in vivo, human
In short: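 Safety covered adverse event reports, vital signs, ECGs, hematology, serum chemistry including liver function tests (transaminases, alkaline phosphatase) and urinalysis. Total serum bilirubin was followed during and after dosing against an ULN of 1.23 mg/dL. Placebo recipients were pooled, with descriptive statistics.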

AKR1C1 = settings: concentrations up to 10 µM; cited from earlier work
AKR1C2 = settings: concentrations up to 10 µM; cited from earlier work
AKR1C4 = settings: concentrations up to 10 µM; cited from earlier work
[8] = test system: organic anion transporting polypeptide (OATP) 1B1/3 transporters; settings: in vitro; cited from earlier work
[9] = test system: premenopausal women with endometriosis; settings: phase 2 study; cited from earlier work
[10] = LH-peak-adjusted AUC, 60 mg once or twice daily 28 d
[11] = serum, LH-peak-adjusted (day −5 to +10), 60 mg once or twice daily 28 d
[12] = treatment vs pretreatment cycle, 60 mg once or twice daily 28 d

CN(CCC(=O)O)C(=O)c1ccc2c(c1)CC[C@@H]1[C@@H]2CC[C@]2(C)C(c3cncc(F)c3)=CC[C@@H]12 [BAY1128688]
pIC50 (human AKR1C3): 8.85
serum concentrations of androsterone (postmenopausal women [1]): increased in a dose-dependent manner
changes in serum E2 (17β-estradiol) concentrations (premenopausal women [2]; 60 mg QD or BID 28 d): no concomitant changes; also recorded: no systematic changes
changes in serum progesterone concentrations (premenopausal women [2]; 60 mg QD or BID 28 d): no concomitant changes; also recorded: no systematic changes
serum testosterone, treatment cycle vs pretreatment cycle (premenopausal women [2]; 60 mg QD or BID 28 d): slightly decrease
11-Deoxycorticosterone: X-fold change from baseline, mean (premenopausal women [2]; [10]): 0.88
11-Deoxycorticosterone: X-fold change from baseline, median (premenopausal women [2]; [10]): 0.87
11-Deoxycortisol: X-fold change from baseline, mean (premenopausal women [2]; [10]): 0.85
11-Deoxycortisol: X-fold change from baseline, median (premenopausal women [2]; [10]): 0.79
17alpha-Hydroxyprogesterone: X-fold change from baseline, mean (premenopausal women [2]; [10]): 0.88
17alpha-Hydroxyprogesterone: X-fold change from baseline, median (premenopausal women [2]; [10]): 0.87
Aldosterone: X-fold change from baseline, mean (premenopausal women [2]; [10]): 1.05
Aldosterone: X-fold change from baseline, median (premenopausal women [2]; [10]): 0.94
Androstenedione: X-fold change from baseline, mean (premenopausal women [2]; [10]): 0.99
Androstenedione: X-fold change from baseline, median (premenopausal women [2]; [10]): 0.98
Androsterone: X-fold change from baseline, mean (premenopausal women [2]; [10]): 2.95
Androsterone: X-fold change from baseline, median (premenopausal women [2]; [10]): 2.42
Corticosterone: X-fold change from baseline, mean (premenopausal women [2]; [10]): 0.98
Corticosterone: X-fold change from baseline, median (premenopausal women [2]; [10]): 0.95
Cortisol: X-fold change from baseline, mean (premenopausal women [2]; [10]): 0.95
Cortisol: X-fold change from baseline, median (premenopausal women [2]; [10]): 0.92
Cortisone: X-fold change from baseline, mean (premenopausal women [2]; [10]): 0.94
Cortisone: X-fold change from baseline, median (premenopausal women [2]; [10]): 0.92
Dehydroepiandrosterone sulfate: X-fold change from baseline, mean (premenopausal women [2]; [10]): 1.11
Dehydroepiandrosterone sulfate: X-fold change from baseline, median (premenopausal women [2]; [10]): 1.12
Dehydroepiandrosterone: X-fold change from baseline, mean (premenopausal women [2]; [10]): 0.83
Dehydroepiandrosterone: X-fold change from baseline, median (premenopausal women [2]; [10]): 0.78
Dihydrotestosterone: X-fold change from baseline, mean (premenopausal women [2]; [10]): 1.52
Dihydrotestosterone: X-fold change from baseline, median (premenopausal women [2]; [10]): 1.53
Estradiol: X-fold change from baseline, mean (premenopausal women [2]; [10]): 1.06
Estradiol: X-fold change from baseline, median (premenopausal women [2]; [10]): 1.12
Estrone: X-fold change from baseline, mean (premenopausal women [2]; [10]): 1.05
Estrone: X-fold change from baseline, median (premenopausal women [2]; [10]): 1.08
Etiocholanolone: X-fold change from baseline, mean (premenopausal women [2]; [10]): 1.96
Etiocholanolone: X-fold change from baseline, median (premenopausal women [2]; [10]): 1.70
Progesterone: X-fold change from baseline, mean (premenopausal women [2]; [10]): 0.84
Progesterone: X-fold change from baseline, median (premenopausal women [2]; [10]): 0.90
Testosterone: X-fold change from baseline, mean (premenopausal women [2]; [10]): 0.86
Testosterone: X-fold change from baseline, median (premenopausal women [2]; [10]): 0.87
11-Deoxycorticosterone: Treatment period AUC (premenopausal women [2]; [11]): 1.61 nmol/day
11-Deoxycortisol: Treatment period AUC (premenopausal women [2]; [11]): 4.84 nmol/day
17alpha-Hydroxyprogesterone: Treatment period AUC (premenopausal women [2]; [11]): 42.5 nmol/day
Aldosterone: Treatment period AUC (premenopausal women [2]; [11]): 3.17 nmol/day
Androstenedione: Treatment period AUC (premenopausal women [2]; [11]): 51.1 nmol/day
Androsterone: Treatment period AUC (premenopausal women [2]; [11]): 20.6 nmol/day
Corticosterone: Treatment period AUC (premenopausal women [2]; [11]): 90.6 nmol/day
Cortisol: Treatment period AUC (premenopausal women [2]; [11]): 4102 nmol/day
Cortisone: Treatment period AUC (premenopausal women [2]; [11]): 859 nmol/day
Dehydroepiandrosterone sulfate: Treatment period AUC (premenopausal women [2]; [11]): 69 510 nmol/d
Dehydroepiandrosterone: Treatment period AUC (premenopausal women [2]; [11]): 130 nmol/day
Dihydrotestosterone: Treatment period AUC (premenopausal women [2]; [11]): 10.2 nmol/day
Estradiol: Treatment period AUC (premenopausal women [2]; [11]): 7.29 nmol/day
Estrone: Treatment period AUC (premenopausal women [2]; [11]): 4.02 nmol/day
Etiocholanolone: Treatment period AUC (premenopausal women [2]; [11]): 7.01 nmol/day
Progesterone: Treatment period AUC (premenopausal women [2]; [11]): 213 nmol/day
Testosterone: Treatment period AUC (premenopausal women [2]; [11]): 9.45 nmol/day
androsterone on-treatment value, maximum (premenopausal women [2]; serum, 60 mg QD or BID): 6.36 nmol/L
11-Deoxycorticosterone: AUC difference (mixed linear model) (premenopausal women [2]; [12]): -0.308 nmol/day
11-Deoxycortisol: AUC difference (mixed linear model) (premenopausal women [2]; [12]): -0.953 nmol/day
17alpha-Hydroxyprogesterone: AUC difference (mixed linear model) (premenopausal women [2]; [12]): -5.20 nmol/day
Aldosterone: AUC difference (mixed linear model) (premenopausal women [2]; [12]): 0.0041 nmol/day
Androstenedione: AUC difference (mixed linear model) (premenopausal women [2]; [12]): -0.312 nmol/day
Androsterone: AUC difference (mixed linear model) (premenopausal women [2]; [12]): 13.5 nmol/day
Corticosterone: AUC difference (mixed linear model) (premenopausal women [2]; [12]): -17.7 nmol/day
Cortisol: AUC difference (mixed linear model) (premenopausal women [2]; [12]): -407 nmol/day
Cortisone: AUC difference (mixed linear model) (premenopausal women [2]; [12]): -55.6 nmol/day
Dehydroepiandrosterone sulfate: AUC difference (mixed linear model) (premenopausal women [2]; [12]): 9524 nmol/day
Dehydroepiandrosterone: AUC difference (mixed linear model) (premenopausal women [2]; [12]): -23.3 nmol/day
Dihydrotestosterone: AUC difference (mixed linear model) (premenopausal women [2]; [12]): 3.49 nmol/day
Estradiol: AUC difference (mixed linear model) (premenopausal women [2]; [12]): 0.343 nmol/day
Estrone: AUC difference (mixed linear model) (premenopausal women [2]; [12]): 0.139 nmol/day
Etiocholanolone: AUC difference (mixed linear model) (premenopausal women [2]; [12]): 3.47 nmol/day
Progesterone: AUC difference (mixed linear model) (premenopausal women [2]; [12]): -50.6 nmol/day
Testosterone: AUC difference (mixed linear model) (premenopausal women [2]; [12]): -1.43 nmol/day
menstrual cyclicity and ovarian function (premenopausal women [3]): not altered
participants with Hoogland score of 6 (normal ovulation) in treatment cycle (premenopausal women [3]): 14 of 18 and 14/18
impact on prostaglandins investigated [4]: no obvious impact
RAAUC (accumulation ratio) ([5]; 60 mg BID, geometric mean/%CV): 2.32
time until PK steady-state conditions were reached (mean Ctrough) ([5]; all dose groups): 4 to 8 days
multiple-dose PK parameters compared with postmenopausal women [6]: Largely similar
individual maximum increase in total serum bilirubin, fold ULN (postmenopausal women [7]; 60 mg BID, day 13): around 1.2 fold ULN
individual maximum increase in total serum bilirubin, fold ULN (postmenopausal women [7]; 90 mg QD, day 6): around 2.3 fold ULN
overall safety and tolerability (postmenopausal women [7]; 2 or 4 weeks of treatment, healthy female participants): safe and well tolerated
increases in serum bilirubin, fold above the ULN (postmenopausal women [7]; all participants except two): below 1.50 fold
changes in liver enzymes (transaminases; alkaline phosphatase) (postmenopausal women [7]; any of the participants, parts A and B): no concomitant changes
inhibition of AKR1C1 (AKR1C1): no inhibition
inhibition of AKR1C2 (AKR1C2): no inhibition
inhibition of AKR1C4 (AKR1C4): no inhibition
inhibition of OATP 1B1/3 transporters [8]: inhibitor
finding that terminated development [9]: hepatotoxicity
